According to ChEMBL document CHEMBL4251617, “Synthesis and anticancer activity of novel water soluble benzimidazole carbamates” (Eur J Med Chem, 2018):
In brackets after ≈: the same amount, converted by molar mass. Activity calls are given as the source filed them. The rule behind the calls is not given here.

Experiments:
[1] = Cytotoxicity against human PC3MLN4 cells assessed as reduction in cell viability after 48 hrs by cyquant reagent based fluorescence spectrometric assay; assay type: functional
Summary of the method: (§1)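 3 X 10^5 cells per well seeded overnight, then exposed 48 hr. Cells harvested, washed, frozen at -80 °C overnight, thawed, and CyQuant reagent added with fluorescence read at 485 nm. Survival as % of vehicle-treated cells. EC50 (50% survival reduction) by median-dose effect analysis.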

PC-3M = assay: Cytotoxicity against human PC3M cells assessed as reduction in cell viability after 48 hrs by cyquant reagent based fluorescence spectrometric assay; assay type: functional; summary of the method: as §1
[2] = Selectivity ratio of EC50 for cytotoxicity against human PC3M cells to EC50 for cytotoxicity against human PC3MLN4 cells; assay type: functional
[3] = Cytotoxicity against human PC3MLN4 cells assessed as cell viability at 10 uM after 72 hrs by MTT assay relative to control; assay type: functional; settings: read-out: Activity
[4] = Cytotoxicity against human PC3MLN4 cells assessed as cell viability at 1 uM after 72 hrs by MTT assay relative to control; assay type: functional; settings: read-out: Activity
PC-3 [5] = assay: Cytotoxicity against human PC3 cells assessed as cell viability at 10 uM after 72 hrs by MTT assay relative to control; assay type: functional; settings: PC-3, 72 h, read-out: Activity
PC-3 [6] = assay: Cytotoxicity against human PC3 cells assessed as cell viability at 1 uM after 72 hrs by MTT assay relative to control; assay type: functional; settings: PC-3, 72 h, read-out: Activity
A549 [7] = assay: Cytotoxicity against human A549 cells assessed as cell viability at 10 uM after 72 hrs by MTT assay relative to control; assay type: functional; settings: A549, 72 h, read-out: Activity
A549 [8] = assay: Cytotoxicity against human A549 cells assessed as cell viability at 1 uM after 72 hrs by MTT assay relative to control; assay type: functional; settings: A549, 72 h, read-out: Activity
Mus musculus = assay: Toxicity in nude mouse xenografted with human PC3MLN4 cells assessed as reduction in body weight at 30 mg/kg, ip administered every other day 3 times per week for 2 weeks measured 3 times per week during compound dosing relative to control; assay type: organism-based; set-up: scale not given: the % may be the effect or the level left; settings: in vivo, 336 h
Summary of the method: (§2)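 PC3MLN4 cells (1 X 10^6) in growth factor reduced Matrigel/HBSS injected subcutaneously between the scapulae of athymic nude mice. Dosing began day 13 at tumor volume about 35 mm3. Randomized groups of 4-5 mice got 30 mg/kg IP in 5% DMSO/HBSS, or vehicle alone. Tumor (calipers) and body weight measured on dosing days and 3 days after last dose. Mean ± SEM, t-test.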

Homo sapiens [9] = species on record: Homo sapiens; assay: Upregulation of Cyclin-B1 protein expression in human PC3MLN4 cells at 1 uM after 24 hrs by Western blot method; assay type: functional, cell-based
Summary of the method: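 PC3MLN4 cells were treated 24 hr and lysed in 50 mM Tris pH 7.5, 150 mM NaCl, 10 mM NaF, 0.5% NP40 with protease inhibitors. Equal protein (BCA) was run on SDS-PAGE and transferred to nitrocellulose, then blocked in 5% milk/TBST. Blots were probed for cyclin B1 with GAPDH as loading control, using HRP secondary and ECL.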

Homo sapiens [10] = species on record: Homo sapiens; assay: Disruption of microtubule dynamics in human PC3MLN4 cells at 1 uM after 48 hrs by immunofluorescence microscopic method; assay type: cell-based
Summary of the method: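 PC3MLN4 cells on coverslips were treated 48 hr at 1 µM. They were fixed in 4% PFA 15 min and permeabilized in 0.2% Triton X-100 8 min. Blocking was 2% goat serum/2% BSA 1 hr. Anti-α-tubulin 1:200 for 1 hr was followed by Alexa Fluor 488 secondary 1:400 for 45 min, with DAPI 500 nM counterstain and imaging at 100X and 200X.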

NCI-H157 = assay: Cytotoxicity against human NCI-H157 cells assessed as reduction in cell viability after 72 hrs by MTT assay; assay type: functional, cell-based; settings: NCI-H157, 72 h
Summary of the method: (§3)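 Cells seeded per well at 5 X 10^3 (PC3MLN4, A549, Calu1, H157, A549-TR), 6 X 10^3 (PC3) or 8 X 10^3 (SKOV3). SKOV3 grown in McCoy's 5A, others in RPMI-1640, 10% FBS. Next day 2X drug added, 3.2 nM-50 µM five-fold dilutions, 72 hr.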

Calu-1 = assay: Cytotoxicity against human Calu1 cells assessed as reduction in cell viability after 72 hrs by MTT assay; assay type: functional, cell-based; settings: Calu-1, 72 h; summary of the method: as §3
A549 [11] = assay: Cytotoxicity against human A549 cells assessed as reduction in cell viability after 72 hrs by MTT assay; assay type: functional, cell-based; settings: A549, 72 h; summary of the method: as §3
PC-3 [12] = assay: Cytotoxicity against human PC3 cells assessed as reduction in cell viability after 72 hrs by MTT assay; assay type: functional, cell-based; settings: PC-3, 72 h; summary of the method: as §3
[13] = Cytotoxicity against human PC3MLN4 cells assessed as reduction in cell viability after 72 hrs by MTT assay; assay type: functional, cell-based; summary of the method: as §3
SK-OV-3 = assay: Cytotoxicity against human SKOV3 cells assessed as reduction in cell viability after 72 hrs by MTT assay; assay type: functional, cell-based; settings: SK-OV-3, 72 h; summary of the method: as §3
A549/TR = assay: Cytotoxicity against human A549/TR cells assessed as reduction in cell viability after 72 hrs by MTT assay; assay type: functional, cell-based; summary of the method: as §3
Homo sapiens [14] = species on record: Homo sapiens; assay: Cell cycle arrest in human PC3MLN4 cells assessed as accumulation at G2/M phase at 1 uM after 24 hrs by propidium iodide staining based flow cytometry; assay type: functional
Summary of the method: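 PC3MLN4 cells seeded 3 X 10^5/well, next day treated 24 hr at 1 µM, nocodazole 1 µM as control. Floating and adherent cells pooled, fixed in cold 70% ethanol 30 min, then PI plus RNase A for 30 min. 15 X 10^3 cells acquired by FACS. G1/S/G2 fractions from Dean-Jett-Fox fit.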

[15] = Antitumor activity against human PC3MLN4 cells xenografted in nude mouse assessed as reduction in tumor volume at 30 mg/kg, ip administered every other day 3 times per week for 2 weeks; assay type: functional; summary of the method: as §2
[16] = Kinetic solubility in pH 7.4 PBS buffer sonicated for 30 mins by HPLC-UV method
physchem = settings: PBS buffer, pH 7.4

Structure (SMILES) | viability at 10 µM [3] [%] | viability at 1 µM [4] [%] | viability at 10 µM (PC-3 [5]) [%] | viability at 1 µM (PC-3 [6]) [%] | viability at 10 µM (A549 [7]) [%] | viability at 1 µM (A549 [8]) [%] | other results
CCCSc1ccc2[nH]c(NC(=O)OC)nc2c1 [ALBENDAZOLE] |  |  |  |  |  |  | EC50 [1]: 0.58 µM; EC50 (PC-3M): 1.15 µM; Ratio EC50 [2]: 2
COC(=O)Nc1nc2cc(Oc3cccc(N4CCN(C)CC4)c3)ccc2[nH]1 | 33.4 | 86.3 | 32.2 | 73.1 | 47.5 | 77 | 
COC(=O)Nc1nc2ccc(C(=O)c3ccccc3)cc2[nH]1 [MEBENDAZOLE] |  |  |  |  |  |  | Activity (Mus musculus): 5%
COC(=O)Nc1nc2cc(C(=O)c3cccs3)ccc2[nH]1 |  |  |  |  |  |  | Activity (Homo sapiens [9]): Active; Activity (Homo sapiens [10]): Active
CCCSc1ccc2[nH]c(NC(=O)OCCN(C)C)nc2c1 | 42.8 | 92.7 | 37.9 | 82.5 | 51.8 | 75.5 | 
CN(C)CCOC(=O)Nc1nc2cc(Sc3ccccc3)ccc2[nH]1 | 36.6 | 98.1 | 35 | 88.9 | 39.2 | 91.8 | 
COC(=O)Nc1nc2cc(C(=O)c3ccccc3N(C)C3COC3)ccc2[nH]1 | 38.4 | 100 | 54.8 | 101 | 46.8 | 99 | 
CCCSc1ccc2[nH]c(NC(=O)OCC3(C)COC3)nc2c1 | 89.7 | 87.6 | 79.2 | 87.2 | 87.6 | 83.1 | 
CCCSc1ccc2[nH]c(NC(=O)OC3COC3)nc2c1 | 83.8 | 88.3 | 84.5 | 95.2 | 79.2 | 73.2 | 
CN(C)CCOC(=O)Nc1nc2cc(C(=O)c3ccccc3)ccc2[nH]1 | 98.8 | 101 | 92.6 | 97.3 | 89.6 | 94.4 | 
COC(=O)Nc1nc2cc(Oc3cccc(N4CCN(C)CC4)n3)ccc2[nH]1 | 74 | 83 | 52.1 | 98.1 | 72.6 | 87.8 | 
COC(=O)Nc1nc2cc(C(=O)c3ccccc3)ccc2[nH]1 [MEBENDAZOLE] | 24.9 | 53.9 | 35.8 | 63.4 | 50.8 | 61.5 | EC50 [1]: 0.7 µM; EC50 (PC-3M): 1.21 µM; EC50 (NCI-H157): 3.5 µM; EC50 (Calu-1): 1.1 µM; EC50 (A549 [11]): 0.9 µM; EC50 (PC-3 [12]): 1.1 µM; EC50 [13]: 0.5 µM; EC50 (SK-OV-3): 0.5 µM; EC50 (A549/TR): 1.7 µM; Activity (Homo sapiens [14]): inactive; Activity (Homo sapiens [10]): Active; T/C [15]: 0.31
O=C(Nc1nc2cc(Sc3ccccc3)ccc2[nH]1)OC1COC1 | 79.1 | 80.2 | 87.8 | 107 | 74.8 | 75 | 
CCCSc1ccc2[nH]c(NC(=O)OCCCN(C)C)nc2c1 | 88.6 | 86.7 | 78.2 | 95.5 | 89.9 | 83.8 | 
CN(C)CCOC(=O)Nc1nc2cc(C(=O)c3ccc(F)cc3)ccc2[nH]1 | 97.2 | 84.6 | 90.9 | 91.2 | 80.4 | 89.4 | 
O=C(Nc1nc2cc(C(=O)c3ccccc3)ccc2[nH]1)OC1COC1 | 66.8 | 70.6 | 65.5 | 90.9 | 62 | 68 | 
CN(C)CCCOC(=O)Nc1nc2cc(C(=O)c3ccc(F)cc3)ccc2[nH]1 | 91 | 87.3 | 86.5 | 105 | 88.1 | 85.4 | 
COC(=O)Nc1nc2cc(C(=O)c3ccc(N(C)C4COC4)cc3)ccc2[nH]1 | 23.2 | 34.9 | 33.6 | 44.5 | 42.2 | 50.2 | EC50 (NCI-H157): 2.4 µM; EC50 (Calu-1): 1.6 µM; EC50 (A549 [11]): 1.4 µM; EC50 (PC-3 [12]): 1.6 µM; EC50 [13]: 0.9 µM; EC50 (SK-OV-3): 1 µM; EC50 (A549/TR): 3.8 µM; Activity (Homo sapiens [14]): Active; Activity (Homo sapiens [9]): Active; Activity (Homo sapiens [10]): Active; solubility kinetic at 0.5 h [16]: 253 µM (≈ 96.2 µg/mL); T/C [15]: 0.36; Activity (Mus musculus): Non-Toxic; solubility thermodynamic at 24 h (physchem): 361 µM (≈ 137 µg/mL)
CC(=O)O[C@H]1C(=O)[C@@]2(C)[C@H]([C@H](OC(=O)c3ccccc3)[C@]3(O)C[C@H](OC(=O)[C@H](O)[C@@H](NC(=O)c4ccccc4)c4ccccc4)C(C)=C1C3(C)C)[C@]1(OC(C)=O)CO[C@@H]1C[C@@H]2O [PACLITAXEL] |  |  |  |  |  |  | EC50 (A549/TR): 10.3 µM
COC(=O)Nc1nc2cc(Sc3ccccc3)ccc2[nH]1 [FENBENDAZOLE] |  |  |  |  |  |  | EC50 [1]: 0.91 µM; EC50 (PC-3M): 2.6 µM; Ratio EC50 [2]: 2
COC(=O)Nc1nc2cc(C(=O)c3ccc(F)cc3)ccc2[nH]1 [FLUBENDAZOLE] |  |  |  |  |  |  | EC50 [1]: 0.67 µM; EC50 (PC-3M): 1.43 µM; Ratio EC50 [2]: 2
